# Assay results published in PubChem BioAssay AID588395 (Southern Research Specialized Biocontainment Screening …, 2011).
# Active and inactive are the calls of the source.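 Rule for the calls: active = phage lysis blocked by at least 50% at any tested dose; inconclusive = replicate wells disagree with each other; inactive = the rest.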
# Tested on: not listed separately
# Assay: inhibitors of K1F phage lysis, dose response, capsule biogenesis inhibitor project, E. coli UTI89, set 7 (AID 588395)
# Conditions: E. coli UTI89 K1F phage lysis inhibition, OD600 3 h; at 100 µM (top of the series)
# Outline: (§1)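 Material – E. coli UTI89 (K1) · Quantity – culture at 1:100 dilution · Medium – LB broth · Also added – K1F phage · Times – 1.25 h pre-infection at 37 °C, 3 h phage exposure · Detection – absorbance at 600 nm (OD600) · Read-out – inhibition of phage lysis from OD600 at 3 h post-infection · Controls – phage-resistant kpsM mutant culture as lysis-resistant comparison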
row,SMILES,inhibition of phage lysis
1,COc1ccc2nc(NC(=O)c3ccc(Br)o3)[nH]c2c1,0.41% (inactive)
2,O=C(Nc1nc2ccc(Cl)cc2s1)c1ccc(Br)o1,-4.26% (inactive)
3,COc1ccc(NC(=O)c2ccc3ncsc3c2)cc1,4.51% (inactive)
4,Cc1ccc(C(=O)Nc2nc3ccc(Cl)cc3s2)s1,-2.05% (inactive)
5,COc1ccc(NC(=O)c2ccc3ncccc3c2)cc1,-4.29% (inactive)
6,Cc1ccc(C(=O)Nc2nc3ccc(Br)cc3s2)s1,-11.1% (inactive)
7,O=C(Nc1nc2ccc(OC(F)(F)F)cc2s1)c1ccc(Br)cc1,-15.3% (inactive)
8,O=C(Nc1nc2ccc(F)cc2s1)c1ccc(Br)cc1,-15.7% (inactive)
9,O=C(Nc1ccc(C(F)(F)F)cc1)c1ccc2ncccc2c1,2.46% (inactive)
10,COc1ccc2nc(NC(=O)c3ccc(Br)s3)[nH]c2c1,0.85% (inactive)
11,Cc1ccc(NC(=O)c2ccc3ncccc3c2)cc1,0% (inactive)
12,O=C(Nc1nc2ccc(Br)cc2s1)c1ccc(Br)o1,9.79% (inactive)
13,O=C(Nc1nc2ccc(Cl)cc2s1)c1ccc(Br)s1,6.12% (inactive)
14,COc1ccc2nc(NC(=O)c3ccc(Br)cc3)sc2c1,4.68% (inactive)
15,O=C(Nc1nc2ccc(F)cc2s1)c1ccc(Br)s1,6.49% (inactive)
16,COc1ccc2nc(NC(=O)c3ccc(C)s3)sc2c1,-3.86% (inactive)
17,O=C(Nc1nc2ccc(F)cc2s1)c1ccc(Br)o1,15.8% (inactive)
18,O=C(Nc1nc2ccc(Cl)cc2s1)c1ccc(Br)cc1,12.9% (inactive)
19,O=C(Nc1nc2ccc(Br)cc2s1)c1ccc(Br)cc1,2.55% (inactive)
20,Cc1ccc(C(=O)Nc2nc3ccccc3s2)s1,-9.44% (inactive)

row,SMILES,inhibition of phage lysis
1,O=C(Nc1nc2ccc(OC(F)(F)F)cc2s1)c1ccc(Br)s1,1.91% (inactive)
2,COC(=O)c1ccc(NC(=O)c2ccc3ncsc3c2)cc1,9.02% (inactive)
3,O=C(Nc1cccnc1)c1ccc2ncsc2c1,0.82% (inactive)
4,COc1ccc2nc(NC(=O)c3ccc(Br)cc3)[nH]c2c1,-2.55% (inactive)
5,COc1ccc2nc(NS(=O)(=O)c3ccc(Br)s3)sc2c1,-0.42% (inactive)
6,O=C(Nc1nc2ccc(OC(F)(F)F)cc2s1)c1ccc(Br)o1,-11.1% (inactive)
7,O=C(Nc1ccc(Br)cc1)c1ccc2ncccc2c1,-0.43% (inactive)
8,O=C(Nc1nc2ccccc2s1)c1ccc(Br)o1,0% (inactive)
9,O=C(Nc1nc2ccc(C(F)(F)F)cc2s1)c1ccc(Br)o1,1.64% (inactive)
10,COC(=O)c1ccc(NC(=O)c2ccc3ncccc3c2)cc1,39.1% (inactive)
11,O=C(Nc1nc2ccccc2s1)c1ccc(Br)cc1,1.7% (inactive)
12,COc1ccc2nc(NC(=O)c3ccc(Br)o3)sc2c1,41.7% (inactive)
13,O=C(Nc1nc2ccc(C(F)(F)F)cc2s1)c1ccc(Br)cc1,2.13% (inactive)
14,O=S(=O)(Nc1nc2ccccc2s1)c1ccc(Br)s1,-2.08% (inactive)
15,O=C(Nc1nc2ccccc2s1)c1ccc(Br)s1,-6.12% (inactive)
16,O=C(Nc1nc2ccc(Br)cc2s1)c1ccc(Br)s1,18% (inactive)
17,COc1ccc2nc(NC(=O)c3cc(Br)c(Br)s3)[nH]c2c1,-1.23% (inactive)
18,O=S(=O)(Nc1nc2ccc(Br)cc2s1)c1ccc(Br)s1,6.67% (inactive)
19,O=C(Nc1nc2ccc(C(F)(F)F)cc2s1)c1ccc(Br)s1,2.86% (inactive)

# Tested on: E. coli UTI89 K1F phage lysis inhibition, OD600 3 h
# Assay: as above
# Conditions: not given
# Outline: as §1
row,SMILES,IC50 [nM]
1,O=C(Nc1ccncc1)c1ccc2ncsc2c1,1310
2,COc1ccc2nc(NC(=O)c3ccc(Br)s3)sc2c1,2150
